High-throughput results deposited in PubChem BioAssay by several laboratories.
Shown are actives, neighbours in structure and some others; about 2% of the full set was active somewhere.
core dimer inh = blocks dimerization of HCV core protein. TR-FRET GST/Flag-core106 dimerization, 1536-well. inhibition, % at 5 µM. actives 0.33% (n = 300,000). AID 1899;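 active = inhibition above the mean of all tested compounds plus 3 SD, set per screening campaign, cut at about 45% in these data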
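Test system: GST/Flag-tagged HCV core106 proteins; Medium: KF-containing HEPES buffer, pH 7.45, DTT, CHAPS, BSA; Times: compound-protein-antibody incubation 4 h at 22.5 °C; Detection: TR-FRET 671 and 617 nm emission; Benchmarks: wells lacking GST-core106 and wells with excess unlabelled core106.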
MLLE-PAM2 inh = blocks PAM2 peptide binding to the PABP1 MLLE domain | GST-MLLE / FITC-PAM2 fluorescence polarization | inhibition, % at 20 µM | actives 0.36% (n = 360,000) | AID 588489; in the data active = inhibition above about 35%, passing the limit was not always enough;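 note: plate controls were DMSO wells with GST-MLLE for no effect and wells lacking GST-MLLE protein for full effect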
Target sequence (P11940 whole entry, looked up, the tested form may be a part): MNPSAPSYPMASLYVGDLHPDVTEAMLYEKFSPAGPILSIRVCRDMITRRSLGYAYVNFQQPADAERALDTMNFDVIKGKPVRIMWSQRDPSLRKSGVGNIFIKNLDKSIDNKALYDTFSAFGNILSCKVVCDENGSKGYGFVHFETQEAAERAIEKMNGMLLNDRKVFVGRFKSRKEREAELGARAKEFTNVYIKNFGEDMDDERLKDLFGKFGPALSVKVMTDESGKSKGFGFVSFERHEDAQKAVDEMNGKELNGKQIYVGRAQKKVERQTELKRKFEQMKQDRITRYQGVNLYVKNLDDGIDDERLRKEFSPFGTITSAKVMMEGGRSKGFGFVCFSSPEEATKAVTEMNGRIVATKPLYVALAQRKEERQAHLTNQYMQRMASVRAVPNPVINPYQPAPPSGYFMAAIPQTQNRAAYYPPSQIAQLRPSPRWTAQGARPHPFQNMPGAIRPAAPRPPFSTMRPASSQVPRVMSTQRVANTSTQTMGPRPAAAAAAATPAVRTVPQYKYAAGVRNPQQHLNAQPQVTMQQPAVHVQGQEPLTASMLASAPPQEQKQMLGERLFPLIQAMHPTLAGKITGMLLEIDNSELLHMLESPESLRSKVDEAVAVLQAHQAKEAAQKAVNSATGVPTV
PABP polyA inh = PABP-poly(A) binding inhibition | P11940 | PABP-poly(A) RNA binding, fluorescence polarization | inhibition, % at 35 µM | actives 1% (n = 290,000) | AID 2014; call rule not given here;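 note: calls also rest on retests at 20 µM and on dose response follow-up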
DNA FID counter-1 = displaces DNA intercalator in HCV helicase counter-screen; DNA fluorescent intercalator displacement, fluorescence; inhibition, % at 7.9 µM; actives 0.17% (n = 290,000);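 note: 0% = vehicle and 100% = reference compound; higher means more ethidium bromide displaced from hairpin DNA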
eIF4H FP inh = inhibitors of RNA binding by human eIF4H; eIF4H fluorescence polarization binding assay; inhibition, % at 35 µM; actives 0.94% (n = 290,000); call rule not given here;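 note: calls also rest on retests at 20 µM and on dose response follow-up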
NS3 helicase inh = blocks Hepatitis C virus NS3 helicase unwinding. actives 0.56% (n = 290,000). AID 1800. NS3 helicase DNA unwinding, Cy5 molecular beacon fluorescence. inhibition, % at 10.9 µM;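 active = inhibition above the mean of all tested compounds plus 3 SD, set per campaign, cut at about 35% in these data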;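 note: 0% = DMSO wells and 100% = thioflavine S control wells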
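System: NS3 helicase fragment of HCV / Schedule: 1 h at 25 °C / Control set: DMSO alone as 0% and 110 µM thioflavine S as 100% / Reagent: Cy5/quencher beacon DNA duplex and ATP to start / Technique: Cy5 fluorescence / Replication: singlicate / Evaluation: % inhibition of end-to-start signal ratio versus controls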
NS3 hel confirm = confirmation of Hepatitis C virus NS3 helicase inhibitors; shares compounds with NS3 helicase inh; NS3 helicase DNA unwinding, Cy5 molecular beacon fluorescence; inhibition, % at 10.9 µM; actives 31% (n = 1,600); AID 1943;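 active = inhibition above the mean of all tested compounds plus 3 SD, cutoff set per campaign, cut at about 36% in these data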
DNA FID counter-2 = counter-screen for HCV NS3 helicase inhibitors: DNA intercalator displacement. AID 1945. inhibition, % at 7.9 µM. shares compounds with NS3 helicase inh. DNA fluorescent intercalator displacement, fluorescence. actives 4% (n = 1,600);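 note: 0% = vehicle and 100% = reference compound; higher means more displacement of ethidium bromide from the DNA hairpin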
* = called active by the depositor; i = inactive; ? = inconclusive; · = no result shown. Cut-off read from the data, not from the text of the source, unless noted: active = inhibition above about 37%; inactive = the rest.

SMILES	core dimer inh	MLLE-PAM2 inh	PABP polyA inh	DNA FID counter-1	eIF4H FP inh	NS3 helicase inh	NS3 hel confirm	DNA FID counter-2
Cc1cc(C(=O)O)ccc1-n1c(C)ccc1C	-9	·	·	-24	·	78*	90*	-26
O=C(CSc1ccc(Cl)cc1)Nc1ccccc1N1CCN(C(=O)c2ccc(Cl)cc2)CC1	21	5	-1	1	-6	-5	·	·
CCC(CC)NC(=O)CN1CCN(S(=O)(=O)c2ccc(Br)s2)CC1	·	6	·	·	·	·	·	·
Cc1cc(C)c(C)c(S(=O)(=O)N2CCC(C(=O)Nc3ccc(S(=O)(=O)N4CCOCC4)cc3)CC2)c1C	26	-55	41	-44	-14	-32	·	·
O=C(Cc1ccc(NC(=O)C2CCN(C(=O)CCc3ccccc3)CC2)cc1)Nc1ccc(C(=O)N2CCOCC2)cc1	·	-3	·	·	·	·	·	·
CC(=O)c1c(O)cc(=O)n(-c2ccccc2)c1-c1ccc(Cl)cc1	-3	-1	7	6	-3	3	·	·
C(=C\c1ccco1)/c1ccc2ccccc2n1	53*	-12	88	-11	106	42*	6	7
O=C(O)CC(C(=O)O)N1C(=O)/C(=C/C=C/c2ccco2)SC1=S (centres undefined)	-12	7	91*	0	100*	74*	87*	-3
CCCC(=O)Nc1cccc(NC(=O)c2ccc([N+](=O)[O-])cc2Cl)c1	-3	7	16	2	2	53*	-3	11
NS(=O)(=O)c1ccc(N=Nc2ccc(=O)[nH]c2O)cc1	-16	-5	71*	1	90*	32	-17	13
COCCn1c(SCC(=O)c2ccc3c(c2)OCCO3)nnc1-c1ccco1	-1	16	-12	-17	-11	2	·	·
CCCCN(CCO)CCCC	·	-1	·	·	·	·	·	·
Cc1ccc(-n2nc3ccc(N)cc3n2)cc1C	-1	-13	8	-3	8	70*	-9	28
O=C(Nc1ccc(Cl)c(Cl)c1)Nc1ccc([N+](=O)[O-])cn1	5	-1	6	2	2	3	·	·
CCOC(=O)C(=NO)C1=CSC2=NNC(C)(C)N12	·	-18	·	·	·	·	·	·
COc1ccc(Cn2c(C)nc3c(c2=O)c2nc4ccccc4nc2n3Cc2ccco2)cc1	·	-33	·	·	·	·	·	·
CC(C)(C)NC(=O)CSc1nnc(-c2ccccn2)n1Cc1ccccc1	-1	1	1	-33	-3	-4	·	·
O=C1C(=O)N(c2ccccn2)C(c2ccc(Br)cc2)/C1=C(/O)c1ccc(Br)cc1 (centres undefined)	·	-13	14	-38	8	73*	85*	-28
O=C(Cc1cccs1)Nc1nnc(CCc2ccccc2)s1	12	-1	1	-15	6	18	·	·
O=C1OC(c2cccs2)=N/C1=C\c1ccc(-c2ccccc2Cl)o1	·	-98	9	-25	-12	71*	48*	1
CCOc1ccc(-n2c(C)cc(/C=C3/C(=N)N4C(=NC3=O)SN=C4S(C)(=O)=O)c2C)cc1	29	-21	-8	-34	?	38*	84*	-9
CCN(CC)S(=O)(=O)c1ccc(OC)c(NC(=O)/C=C/c2ccco2)c1	0	-4	1	-27	11	63*	-17	-20
COc1cccc(C(O)c2nc(-c3cnn(C)c3)cs2)c1 (centres undefined)	·	-8	·	·	·	·	·	·
OC[C@@H]1CN(CCc2ccccc2)C[C@H](n2cnc3c(NCc4ccc(F)cc4)ncnc32)O1	·	-8	·	·	·	·	·	·
O=C(O)c1c(C(=O)N2N=C3/C(=C/c4ccccc4)CCCC3C2c2ccccc2)cccc1[N+](=O)[O-] (centres undefined)	20	5	17	-33	3	49*	69*	-6
SMILES	core dimer inh	MLLE-PAM2 inh	PABP polyA inh	DNA FID counter-1	eIF4H FP inh	NS3 helicase inh	NS3 hel confirm	DNA FID counter-2
CCCC[C@@H]1CNCCN1CC1(c2ccccc2)CC1	-3	3	·	·	·	·	·	·
O=C(NC(Cc1ccccc1)C(=O)O)/C(=C/c1ccc(Br)cc1)NC(=O)c1ccc(Br)o1 (centres undefined)	-2	3	-2	-35	0	41*	38*	-19
CS(=O)(=O)N1N=C(c2ccco2)CC1c1ccccc1Cl (centres undefined)	7	-17	-7	-15	-7	36*	-19	-9
Cc1cc(C)cc(NCc2cc3c(cc2[N+](=O)[O-])OCO3)c1	12	6	-4	-8	1	27	·	·
Cc1ccc(S(=O)(=O)N2CCN(CCOc3ccccc3)CC2)cc1	·	-6	·	·	·	·	·	·
Cc1[nH]c(C)c(S(=O)(=O)N(Cc2ccccc2)C(C)(C)C)c1C(=O)N1CCCC1	-7	2	4	-27	-13	38*	-10	-33
Cn1cccc1Cc1nnc(SCC(=O)NCc2ccco2)n1CCc1ccccc1	6	-59	0	-39	12	36*	-21	-34
CC(=O)Nc1ccc(C(=O)CN2C(=O)NC3(CCOc4ccccc43)C2=O)c(F)c1 (centres undefined)	·	-12	·	·	·	·	·	·
CN(C)S(=O)(=O)c1cccc(NC(=S)N/N=C/c2ccc(O)c(O)c2O)c1	·	17	35*	-18	57*	41*	11	50*
CCc1nnc(NS(=O)(=O)c2ccc(N/C=C\C(=O)c3cccc4ccccc34)cc2)s1	14	-3	6	-23	17	55*	33	14
COc1ccccc1C(NC(C)=O)c1cc(Cl)c2cccnc2c1O (centres undefined)	8	-9	-11	-23	15	40*	-8	-4
CC(CCc1ccco1)NC(=O)CCc1nnc2ccc(NCc3ccccc3Cl)nn12 (centres undefined)	17	-13	1	-51	-4	61*	4	-2
CC(OC(=O)c1ccc(Cl)c(S(=O)(=O)N2CCCC2)c1)C(=O)NC1CCCCC1C (centres undefined)	-20	·	6	-44	-26	37*	-14	-16
CCCCNC(=O)C1(C)CCCCN1C(=O)c1ccc(C#N)cc1 (centres undefined)	·	0	·	·	·	·	·	·
Cc1cc(N=Cc2c(O)ccc3cc(Br)ccc23)no1	40	36	-2	0	4	37*	-10	39*
Cc1ccc(-c2nc(CNC(=O)c3ccco3)cs2)cc1	23	-3	-8	-44	-2	41*	-18	-10
